Data published in the RNAGym collection of RNA variant scans (doi:10.1126/science.aae0568).
Fewer inactive variants are shown than the library holds.

B1: tRNA (parent)
chain: GUUCCGUUGGCGUAAUGGUAACGCGUCUCCCUCCUAAGGAGAAGACUGCGGGUUCGAGUCCCGUACGGAACG

Variants of: B1
Experiment: yeast fitness relative to wild type (ratio to wild type); higher = fitter; tRNA-Arg(CCU), competitive growth, 37 C, YPD
In short: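 Variants of the tRNA-Arg(CCU) gene were chemically synthesised with a 3% per-site mutation rate across 69 sites and placed at the native genomic locus in Saccharomyces cerevisiae. Six parallel replicates of the pooled strains were competed in YPD at 37°C for 24 hours, and gene amplicons from the start and end populations were read by 100-nucleotide paired-end sequencing. Darwinian fitness relative to wild type was derived from changes in genotype frequencies. Genotypes required ≥ 100 starting reads, and estimates < 0.5 were set to 0.5.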

Question: For GUUCCGUUGCCGUAAUGGUAACGCGUCUCCCUCCUAAGGAGAAGACUGCGGAUUCGAGUCCCGUACGGAACG, which yeast fitness is on record?
Answer: Its yeast fitness is 0.666.

Question: Which yeast fitness does the source give for GUUCCGUUGGAGUUAUGGUAACGCGUUUCCCUCCUAAGGAGAAGACUGCGGGUUCGAGUCCCGUACGGAACG here?
Answer: Its yeast fitness is ≤ 0.5.

Question: For GUUCCGUUGCCGUAAUGGUAACGCGUCUCCCUCCGAAGGAGACGACCGCGGGUUUGAGUCCCGUACGGCACG, which yeast fitness is on record?
Answer: The yeast fitness was 0.574.

Question: Which yeast fitness does the source give for GUUCCGUUGCCGAGAUGGUGAAGGGUCUCCCUCCUAAGGAGAAGACUGCGGCUUCGAGUCCCGUACGGAACG here?
Answer: Its yeast fitness is ≤ 0.5.

Question: With GUUCCGUUGCCGUAACGGUAAAGCGUCUCCCUACUAAGGAGAAGACUGCGGGUUCGAGUCCCGUACGGAACG as the variant, how does the yeast fitness read?
Answer: The yeast fitness was ≤ 0.5.

Question: With GUUCCGUUGGAGUAAUGGUAACGCGUCUCCCUCCUAAGGAGAAGACUGCGGGUUCGGGUCCCGUACGGAACG as the variant, how does the yeast fitness read?
Answer: The yeast fitness was 0.655.

Question: For GUUCCGUUGGAGUAGUGGUAAGGCGUCUCCCUCCUAAGGAGAAGACUGCGGGUUCGAGUCUCGUACGGAACG, which yeast fitness is on record?
Answer: Its yeast fitness is ≤ 0.5.

Question: With GUUCCGUUGGAGUAAUGGUAACGCGUCUCCCUCCUAAGGAGAAGACUGCGGGUUCGAGUCCCGUACGGAUCG as the variant, how does the yeast fitness read?
Answer: The yeast fitness was 0.581.

Question: Which yeast fitness does the source give for GUUCCGUUGGAGUAAUGGUAACGUGUCUCCCUCCUAAGGAGAAGACUGCGGGUUCGAGUACCGUACGGAACG here?
Answer: The yeast fitness was ≤ 0.5.

Question: With GUUCCGUUGGAGUAAUGGUAACGCGUCUCCCUCCUGAGGAGACGACUACGGGUUCGAGUCCCGUACGGAACG as the variant, how does the yeast fitness read?
Answer: Its yeast fitness is 0.558.

Question: Which yeast fitness does the source give for GUUCCGUUGCCGUAAUGGUAACGCGUCUCCCUCCUAAGGAGAAGACGGCGGGUUUGAGUCCCGUACGGAGCG here?
Answer: Its yeast fitness is ≤ 0.5.

Question: Which yeast fitness does the source give for GUUCCGUUGGAGUAAUGGUAAGGCGUCUGCCUCCUAAGGAGAAGACUGCGGGUUCGAGUCCUGUACGGAACG here?
Answer: Its yeast fitness is 0.57.

Question: Which yeast fitness does the source give for GUUCCGUUGGAGUGAUGGUAACGUGUCUCCCUCCUAAGGACGAGACUGCGGGUUGGAGUCCCGUACGGAACG here?
Answer: The yeast fitness was ≤ 0.5.

Question: With GUUCCGUUGUCGUAAUGGUAACGCGCCUCCCUCCUAAGAAGAAGACUGCGGGUUCGAGUCCCGUCCGGAACG as the variant, how does the yeast fitness read?
Answer: The yeast fitness was ≤ 0.5.

Question: For GUUCCGUUGGAGUAAUGGUACCGCGUCUCCCUCCUAAGGAGAAGACUGCGGGUUUGAGUCCUGUACCGAACG, which yeast fitness is on record?
Answer: Its yeast fitness is 0.529.

Question: For GUUCCGUUGCCGUAAUGGUAACGCGUCUCCCUCCUAAGGAGAAGACUGCGCGUUCGAGUCCCGUUCGGAACG, which yeast fitness is on record?
Answer: Its yeast fitness is ≤ 0.5.

Question: Which yeast fitness does the source give for GUUCCGUUGCCGUAAUGGUAACGCGUCUCCCUCCUAAGGAGAAGACAACGGGUUCGAGUCCCGUACGGAACG here?
Answer: The yeast fitness was 0.568.

Question: Which yeast fitness does the source give for GUUCCGUUGCCGUAAUGGUAACGCGACUCCCUCCUAAGGAGAAGACUGCGGGUUCGAGCCCCGUAUGGAACG here?
Answer: Its yeast fitness is ≤ 0.5.

Question: For GUUCCGUUGGAGUAAUGGUAACGCGUCUCCCUCCUAAGGCGAAGACUGCGGGUUCGAGUCCCGUACGGAACG, which yeast fitness is on record?
Answer: The yeast fitness was 0.708.

Question: Which yeast fitness does the source give for GUUCCGUUGGAGUAAUGGUAACGCGUCUCCCUCCUAUGGAGAAGACUGCGGGUUCGAGUCCAGUAUGGAACG here?
Answer: The yeast fitness was ≤ 0.5.

Question: Which yeast fitness does the source give for GUUCCGUUGCCGUAAUGGUAACGCGUCUCCCCCCUAAGGAGCAGACUGCGGGUUCGAGUCCCGUCGGGAACG here?
Answer: The yeast fitness was 0.614.

Question: Which yeast fitness does the source give for GUUCCGUUGGAGUAAUGGUAAGGCGUCUCCCUCCUAAGGAGAAGACUGCGGGUUCGAGUCCCGUACACAACG here?
Answer: Its yeast fitness is ≤ 0.5.

Question: Which yeast fitness does the source give for GUUCCGUUGGAGUAAUGGUAUCGCGUCUCCCUCCUAAGGAGAAGACUGCGGGUUCGAGUCCCGUAUGGAACG here?
Answer: Its yeast fitness is ≤ 0.5.

Question: With GUUCCGUUGGAGUAAUGGUGAGGCGUCUCCCUCCUAAGGAGAAGACUGGGGGUUCGAGUCCCGUACGCCACG as the variant, how does the yeast fitness read?
Answer: Its yeast fitness is ≤ 0.5.

Question: For GUUCCGUUGGAGUAAUGGUAACGCGUCUCCCUCCUCAGGAGGAGACCGCGGGUUCGAGUCCCGUACAGAACG, which yeast fitness is on record?
Answer: The yeast fitness was ≤ 0.5.

Question: Which yeast fitness does the source give for GUUCCGUUGGAGUAAUGGUAACGCGUCUCCCUCCUAAGGAGAGGACUGCGGGUUCGAGUCCCGUACGGUACG here?
Answer: Its yeast fitness is 0.582.

Question: Which yeast fitness does the source give for GUUCCGUUGGAGUAAUGGUAACGCGUCUCCCUCCUAAGGAGCAGACUGCGAGUUCGAGUCCCGUACGGCACG here?
Answer: The yeast fitness was ≤ 0.5.

Question: Which yeast fitness does the source give for GUUCCGUUGGAGUAAUGGUUAUGCGUCUCCCUCCUAAGGAGAAGACUGCGGGUUCGAGUCCCGUACGGAACG here?
Answer: The yeast fitness was 0.552.

Question: With GUUCCGUUGUCGAAAUGGUAACGCGUCUCCCUCCUAAGGAGAAGACUGCGGGUUCGAGUCCCGUACGGAACG as the variant, how does the yeast fitness read?
Answer: The yeast fitness was 0.675.

Question: With GUUCCGUUGGAGUAAUGGUAACGCGUCUCCCUCCUAAGGAGAAGACUGCGGGUUCGAGUCCCGUACGGUACG as the variant, how does the yeast fitness read?
Answer: Its yeast fitness is 0.734.

Question: Which yeast fitness does the source give for GUUCCGUUGCCGUAAUGGUAACGCGCCUCCCUCCUAAGGAGAAGGCUGCGGGUUCGAGUCCCGUCCGGAACG here?
Answer: The yeast fitness was 0.635.

Question: For GUUCCGUUGGAGUAAUGGUAUCGCGUCUCCCUCAUAAGGAGAAGACUGCGGGUUCGAGUCCCGUACGGAACG, which yeast fitness is on record?
Answer: Its yeast fitness is ≤ 0.5.

Question: With GUUCCGUUGGAGUAAUGGUAAUGCGUCUCCCUCCCAAGGAGAAGACUGCGGGUUCGAGUCCCGUACGGAACG as the variant, how does the yeast fitness read?
Answer: The yeast fitness was ≤ 0.5.

Question: For GUUCCGUUGGAGUAAUGGUACCGCGUCUCUCUCCUAAGGAGAAGACUGCGGGUUCGAGUCCCGUAUGGAACG, which yeast fitness is on record?
Answer: The yeast fitness was 0.539.

Question: With GUUCCGUUGUCGUAAUGGUAACGCGUCUCCCUCCUAAGGAGUAGACUGCGGGUUCGAGUCCCGUACGGAACG as the variant, how does the yeast fitness read?
Answer: Its yeast fitness is 0.775.

Question: Which yeast fitness does the source give for GUUCCGUUGCCGUAAUGGAAACGCGUCUCCCUCCUAAGGAGAAGACUGCGGGUUCGAGUCCCGUAUGGAACG here?
Answer: Its yeast fitness is ≤ 0.5.

Question: For GUUCCGUUGUCGUAAUGGUAACGCGUCUCCCUCCUAAGGAGAAGACUACGGGUUCGAGUCCCGUACGGAUCG, which yeast fitness is on record?
Answer: Its yeast fitness is 0.649.
